Columns and labels:
Trypanosoma cruzi = assay: Growth inhibition of trypomastigote form of Trypanosoma cruzi Y infected in human U2OS cells at 50 uM measured after 72 hrs by DRAQ5 DNA dye based confocal microscopic analysis relative to control; format: organism-based; details: for inhibition at 50 µM: Trypanosoma cruzi, Y, U2OS, read-out: GI; for growth inhibition (GI): trypanosoma cruzi, 50 µM
Leishmania infantum = assay: Growth inhibition of luciferase expressing Leishmania infantum axenic amastigotes infected in human THP1 cells at 10 uM measured after 72 hrs by steady-glo luminescence assay relative to control; format: organism-based; details: for growth inhibition (GI): leishmania infantum, 72 h, 10 µM; for inhibition at 10 µM: Leishmania infantum, THP-1, 72 h, read-out: GI
[1] = Inhibition of N-terminal His-tagged Trypanosoma brucei pteridine reductase 1 using di-hydrobiopterine as substrate measured at 1 min interval for 50 mins in presence of NADPH
Summary of the method: (§1)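 Photometric PTR1 assay with NADPH and dihydrobiopterin substrate. H₄B formation is coupled non-enzymatically to cytochrome c reduction, read as signal increase at 550 nm.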

Trypanosoma brucei [2] = assay: Inhibition of N-terminal His-tagged Trypanosoma brucei pteridine reductase 1 at 50 uM using di-hydrobiopterine as substrate measured at 1 min interval for 50 mins in presence of NADPH relative to control; summary of the method: as §1
[3] = molecular target: T1, Pteridine reductase 1 (Leishmania major) (UniProt Q01782); assay: Inhibition of Leishmania major pteridine reductase 1 at 50 uM using di-hydrobiopterine as substrate in presence of NADPH relative to control; summary of the method: as §1
T1 sequence (whole entry): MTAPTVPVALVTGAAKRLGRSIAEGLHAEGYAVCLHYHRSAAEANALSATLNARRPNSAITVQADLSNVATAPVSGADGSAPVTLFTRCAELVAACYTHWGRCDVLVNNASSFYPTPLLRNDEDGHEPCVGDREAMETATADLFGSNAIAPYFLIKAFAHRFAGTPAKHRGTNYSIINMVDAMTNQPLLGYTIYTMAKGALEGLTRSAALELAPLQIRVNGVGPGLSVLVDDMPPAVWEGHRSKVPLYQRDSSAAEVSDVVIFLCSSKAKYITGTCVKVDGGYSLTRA

Trypanosoma brucei [4] = assay: Growth inhibition of Trypanosoma brucei bloodstream forms at 10 uM measured after 72 hrs by resazurin-based fluorescence assay relative to control; format: organism-based; details: Trypanosoma brucei, read-out: GI
[5] = molecular target: Voltage-gated inwardly rectifying potassium channel KCNH2 (Homo sapiens, UniProt Q12809); assay: Displacement of Tracer Red from human ERG by fluorescence polarization assay
Sequence of Voltage-gated inwardly rectifying potassium channel KCNH2 (Q12809 whole entry): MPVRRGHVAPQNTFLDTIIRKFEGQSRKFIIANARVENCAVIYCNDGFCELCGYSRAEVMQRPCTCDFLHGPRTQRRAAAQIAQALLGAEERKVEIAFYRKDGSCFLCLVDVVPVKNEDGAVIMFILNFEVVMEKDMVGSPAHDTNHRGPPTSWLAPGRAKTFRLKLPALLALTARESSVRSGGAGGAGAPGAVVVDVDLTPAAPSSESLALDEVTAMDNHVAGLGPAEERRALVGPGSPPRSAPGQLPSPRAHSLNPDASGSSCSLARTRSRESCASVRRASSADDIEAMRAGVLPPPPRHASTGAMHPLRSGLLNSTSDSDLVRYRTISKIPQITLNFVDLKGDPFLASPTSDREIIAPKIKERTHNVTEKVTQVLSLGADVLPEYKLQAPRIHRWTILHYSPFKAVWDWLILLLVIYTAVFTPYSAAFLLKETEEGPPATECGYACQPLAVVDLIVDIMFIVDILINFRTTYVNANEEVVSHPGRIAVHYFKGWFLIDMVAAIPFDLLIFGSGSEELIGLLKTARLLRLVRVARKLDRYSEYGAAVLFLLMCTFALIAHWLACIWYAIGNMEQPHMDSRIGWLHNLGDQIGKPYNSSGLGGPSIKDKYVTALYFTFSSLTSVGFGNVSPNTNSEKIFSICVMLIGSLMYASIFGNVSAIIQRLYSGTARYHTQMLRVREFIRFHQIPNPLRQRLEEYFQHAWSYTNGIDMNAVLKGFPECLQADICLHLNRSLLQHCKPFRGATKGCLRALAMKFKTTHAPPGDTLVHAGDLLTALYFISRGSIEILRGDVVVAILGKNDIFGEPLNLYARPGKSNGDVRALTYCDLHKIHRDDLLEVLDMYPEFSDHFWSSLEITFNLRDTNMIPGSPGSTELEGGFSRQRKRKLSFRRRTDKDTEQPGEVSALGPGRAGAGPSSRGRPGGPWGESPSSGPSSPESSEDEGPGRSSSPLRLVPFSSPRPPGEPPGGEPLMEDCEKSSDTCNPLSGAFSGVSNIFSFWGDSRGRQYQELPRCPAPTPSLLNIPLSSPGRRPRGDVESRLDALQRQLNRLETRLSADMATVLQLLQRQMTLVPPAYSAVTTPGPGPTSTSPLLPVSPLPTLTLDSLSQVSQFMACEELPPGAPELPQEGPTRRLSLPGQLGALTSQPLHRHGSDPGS

Cytochrome P450 1A2 = molecular target: T2, Cytochrome P450 1A2 (Homo sapiens, UniProt P05177); assay: Inhibition of human CYP1A2 expressed in baculovirus infected insect cells using beetle D-luciferin as substrate preincubated for 30 mins followed by NADPH addition and measured after 30 mins by CYP450-Glo assay
T2 sequence (P05177 whole entry): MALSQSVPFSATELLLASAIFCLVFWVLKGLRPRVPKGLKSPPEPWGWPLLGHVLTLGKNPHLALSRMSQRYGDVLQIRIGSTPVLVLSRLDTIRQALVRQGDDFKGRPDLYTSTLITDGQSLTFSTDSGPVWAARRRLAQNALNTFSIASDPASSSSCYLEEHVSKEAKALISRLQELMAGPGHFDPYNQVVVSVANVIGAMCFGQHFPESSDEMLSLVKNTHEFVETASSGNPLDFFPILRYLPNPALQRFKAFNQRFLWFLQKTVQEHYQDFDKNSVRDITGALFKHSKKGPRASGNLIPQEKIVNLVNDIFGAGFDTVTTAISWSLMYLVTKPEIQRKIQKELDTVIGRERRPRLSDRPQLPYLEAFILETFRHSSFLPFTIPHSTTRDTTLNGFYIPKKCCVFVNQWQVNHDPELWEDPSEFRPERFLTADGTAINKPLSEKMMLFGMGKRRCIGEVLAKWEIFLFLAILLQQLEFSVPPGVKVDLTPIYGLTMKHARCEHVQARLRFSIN

Cytochrome P450 2C9 = Cytochrome P450 2C9 (Homo sapiens, UniProt P11712); assay: Inhibition of human CYP2C9 expressed in baculovirus infected insect cells using beetle D-luciferin as substrate preincubated for 30 mins followed by NADPH addition and measured after 30 mins by CYP450-Glo assay
Sequence of Cytochrome P450 2C9 (P11712 whole entry): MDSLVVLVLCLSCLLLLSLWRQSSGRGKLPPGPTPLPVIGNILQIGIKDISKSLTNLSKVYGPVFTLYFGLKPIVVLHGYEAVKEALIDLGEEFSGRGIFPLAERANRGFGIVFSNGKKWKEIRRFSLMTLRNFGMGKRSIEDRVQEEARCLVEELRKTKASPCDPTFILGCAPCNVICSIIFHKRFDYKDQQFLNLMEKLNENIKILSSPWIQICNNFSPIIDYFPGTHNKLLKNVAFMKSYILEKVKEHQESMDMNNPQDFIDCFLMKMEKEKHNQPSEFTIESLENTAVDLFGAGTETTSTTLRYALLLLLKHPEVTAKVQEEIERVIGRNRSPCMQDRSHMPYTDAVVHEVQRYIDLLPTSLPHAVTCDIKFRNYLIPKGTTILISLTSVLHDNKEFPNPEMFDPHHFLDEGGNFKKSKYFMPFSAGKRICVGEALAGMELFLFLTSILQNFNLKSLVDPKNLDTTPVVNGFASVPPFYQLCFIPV

Cytochrome P450 2C19 = Cytochrome P450 2C19 (Homo sapiens, UniProt P33261); assay: Inhibition of human CYP2C19 expressed in baculovirus infected insect cells using beetle D-luciferin as substrate preincubated for 30 mins followed by NADPH addition and measured after 30 mins by CYP450-Glo assay
Sequence of Cytochrome P450 2C19 (P33261 whole entry): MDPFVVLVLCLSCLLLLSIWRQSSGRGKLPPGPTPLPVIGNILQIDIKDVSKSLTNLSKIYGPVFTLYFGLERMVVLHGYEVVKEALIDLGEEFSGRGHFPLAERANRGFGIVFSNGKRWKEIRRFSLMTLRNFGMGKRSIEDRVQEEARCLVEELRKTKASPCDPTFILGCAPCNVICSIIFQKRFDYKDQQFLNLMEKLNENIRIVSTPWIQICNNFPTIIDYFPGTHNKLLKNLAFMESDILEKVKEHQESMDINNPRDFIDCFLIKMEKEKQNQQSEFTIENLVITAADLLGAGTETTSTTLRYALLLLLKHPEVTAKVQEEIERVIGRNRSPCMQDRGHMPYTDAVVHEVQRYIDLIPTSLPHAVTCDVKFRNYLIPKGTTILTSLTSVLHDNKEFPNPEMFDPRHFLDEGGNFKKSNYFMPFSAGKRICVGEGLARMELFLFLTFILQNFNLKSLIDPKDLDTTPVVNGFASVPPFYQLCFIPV

Cytochrome P450 2D6 = Cytochrome P450 2D6 (Homo sapiens, UniProt P10635); assay: Inhibition of human CYP2D6 expressed in baculovirus infected insect cells using beetle D-luciferin as substrate preincubated for 30 mins followed by NADPH addition and measured after 30 mins by CYP450-Glo assay
Sequence of Cytochrome P450 2D6 (P10635 whole entry): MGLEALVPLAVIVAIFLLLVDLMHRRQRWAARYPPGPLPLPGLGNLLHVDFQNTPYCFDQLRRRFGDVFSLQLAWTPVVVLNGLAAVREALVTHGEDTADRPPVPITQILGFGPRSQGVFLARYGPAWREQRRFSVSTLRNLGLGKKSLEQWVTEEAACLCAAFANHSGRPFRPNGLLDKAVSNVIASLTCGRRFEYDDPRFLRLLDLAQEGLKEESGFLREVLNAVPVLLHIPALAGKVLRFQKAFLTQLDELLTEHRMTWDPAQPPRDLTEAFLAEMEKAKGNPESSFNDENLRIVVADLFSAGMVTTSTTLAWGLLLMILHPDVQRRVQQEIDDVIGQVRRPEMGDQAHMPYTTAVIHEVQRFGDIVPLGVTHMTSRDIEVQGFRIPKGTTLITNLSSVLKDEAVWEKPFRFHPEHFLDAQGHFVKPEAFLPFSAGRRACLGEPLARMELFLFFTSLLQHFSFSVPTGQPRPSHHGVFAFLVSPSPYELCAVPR

Cytochrome P450 3A4 = Cytochrome P450 3A4 (Homo sapiens, UniProt P08684); assay: Inhibition of human CYP3A4 expressed in baculovirus infected insect cells using beetle D-luciferin as substrate preincubated for 30 mins followed by NADPH addition and measured after 30 mins by CYP450-Glo assay
Sequence of Cytochrome P450 3A4 (P08684 whole entry): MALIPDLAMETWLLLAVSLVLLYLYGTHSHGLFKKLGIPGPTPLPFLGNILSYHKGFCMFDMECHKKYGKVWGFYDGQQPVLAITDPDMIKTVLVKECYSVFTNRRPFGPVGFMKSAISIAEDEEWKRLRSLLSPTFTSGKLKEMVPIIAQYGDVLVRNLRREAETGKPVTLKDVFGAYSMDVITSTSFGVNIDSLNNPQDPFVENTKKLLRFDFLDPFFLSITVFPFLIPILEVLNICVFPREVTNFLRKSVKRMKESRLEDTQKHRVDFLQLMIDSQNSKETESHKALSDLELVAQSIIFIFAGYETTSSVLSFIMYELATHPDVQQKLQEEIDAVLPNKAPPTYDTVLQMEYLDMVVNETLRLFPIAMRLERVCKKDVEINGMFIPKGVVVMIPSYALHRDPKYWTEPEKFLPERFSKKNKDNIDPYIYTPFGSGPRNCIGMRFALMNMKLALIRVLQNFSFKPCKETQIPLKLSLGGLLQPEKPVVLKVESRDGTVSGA

[6] = Cytotoxicity against human A549 cells after 48 hrs by Celltiter-glo assay; format: cell-based
[7] = Cytotoxicity against human THP1 cells after 72 hrs by MTT assay; format: cell-based, THP-1; details: read-out: NOAEL
[8] = Cytotoxicity against human U2OS cells assessed as reduction in cell number; format: cell-based
[9] = Mitochondrial toxicity in human 786-O cells measured after 6 hrs by MitoTracker Red chloromethyl-X-rosamine based assay; format: cell-based, 786-0
[10] = Selectivity ratio of IC50 for Leishmania major pteridine reductase 1 to IC50 for N-terminal His-tagged Trypanosoma brucei pteridine reductase 1

Nc1nc2ccc(C(=O)NCCc3cccs3)cc2s1
inhibition at 50 µM (Trypanosoma cruzi): 29.8%
growth inhibition (GI) (Leishmania infantum): Non-Toxic
IC50 [1]: 7.5 µM
inhibition (Trypanosoma brucei [2]): > 60%
inhibition [3]: 18.3%
inhibition at 10 µM (Trypanosoma brucei [4]): 17%
IC50 [5]: < 10 µM
IC50 (Cytochrome P450 1A2): 10 to 25 µM
IC50 (Cytochrome P450 2C9): > 25 µM
IC50 (Cytochrome P450 2C19): > 25 µM
IC50 (Cytochrome P450 2D6): < 10 µM
IC50 (Cytochrome P450 3A4): > 25 µM
GI50 at 48 h [6]: > 25 µM
MNTC at 72 h [7]: > 25 µM
GI50 [8]: > 25 µM
IC50 at 6 h [9]: > 25 µM
Ratio IC50 [10]: 2 to 100

COc1cc(CNC(=O)c2ccc3nc(N)sc3c2)cc(OC)c1OC
inhibition at 50 µM (Trypanosoma cruzi): 19.8%
growth inhibition (GI) (Leishmania infantum): Non-Toxic
inhibition (Trypanosoma brucei [2]): 30.8%
inhibition [3]: 67.1%
inhibition at 10 µM (Trypanosoma brucei [4]): 9%
IC50 [5]: > 25 µM
IC50 (Cytochrome P450 1A2): > 25 µM
IC50 (Cytochrome P450 2C9): > 25 µM
IC50 (Cytochrome P450 2C19): > 25 µM
IC50 (Cytochrome P450 2D6): > 25 µM
IC50 (Cytochrome P450 3A4): > 25 µM
GI50 at 48 h [6]: > 25 µM
MNTC at 72 h [7]: > 25 µM
GI50 [8]: > 25 µM
IC50 at 6 h [9]: > 25 µM
Ratio IC50 [10]: 2 to 100

COC(=O)C1CCN(C(=O)c2ccc3nc(N)sc3c2)CC1
inhibition at 50 µM (Trypanosoma cruzi): 64.2%
inhibition at 10 µM (Leishmania infantum): 8%
inhibition (Trypanosoma brucei [2]): 36.4%
inhibition [3]: 23.3%
inhibition at 10 µM (Trypanosoma brucei [4]): 19%
IC50 [5]: > 25 µM
IC50 (Cytochrome P450 1A2): 10 to 25 µM
IC50 (Cytochrome P450 2C9): 10 to 25 µM
IC50 (Cytochrome P450 2C19): > 25 µM
IC50 (Cytochrome P450 2D6): 10 to 25 µM
IC50 (Cytochrome P450 3A4): 10 to 25 µM
GI50 at 48 h [6]: > 25 µM
MNTC at 72 h [7]: > 25 µM
GI50 [8]: > 25 µM
IC50 at 6 h [9]: > 25 µM
Ratio IC50 [10]: 2 to 100

Nc1nc2ccc(C(=O)N(CCO)Cc3ccccc3)cc2s1
growth inhibition (GI) (Trypanosoma cruzi): Non-Toxic
inhibition at 10 µM (Leishmania infantum): 20%
IC50 [1]: 58.1 µM
inhibition (Trypanosoma brucei [2]): > 60%
inhibition [3]: 24.1%
inhibition at 10 µM (Trypanosoma brucei [4]): 8%
IC50 [5]: > 25 µM
IC50 (Cytochrome P450 1A2): > 25 µM
IC50 (Cytochrome P450 2C9): > 25 µM
IC50 (Cytochrome P450 2C19): > 25 µM
IC50 (Cytochrome P450 2D6): < 10 µM
IC50 (Cytochrome P450 3A4): 10 to 25 µM
GI50 at 48 h [6]: > 25 µM
MNTC at 72 h [7]: > 25 µM
GI50 [8]: > 25 µM
IC50 at 6 h [9]: > 25 µM
Ratio IC50 [10]: 2 to 100

CSc1ccc2nc(N)sc2c1
inhibition at 50 µM (Trypanosoma cruzi): 22.5%
growth inhibition (GI) (Leishmania infantum): Non-Toxic
inhibition (Trypanosoma brucei [2]): 16.7%
inhibition [3]: 26.9%
inhibition at 10 µM (Trypanosoma brucei [4]): 12%
IC50 [5]: < 10 µM
IC50 (Cytochrome P450 1A2): < 10 µM
IC50 (Cytochrome P450 2C9): > 25 µM
IC50 (Cytochrome P450 2C19): < 10 µM
IC50 (Cytochrome P450 2D6): < 10 µM
IC50 (Cytochrome P450 3A4): > 25 µM
GI50 at 48 h [6]: > 25 µM
MNTC at 72 h [7]: > 25 µM
GI50 [8]: > 25 µM
IC50 at 6 h [9]: < 10 µM
Ratio IC50 [10]: 2 to 100

COc1ccc2nc(N)sc2c1
inhibition at 50 µM (Trypanosoma cruzi): 32.9%
growth inhibition (GI) (Leishmania infantum): Non-Toxic
inhibition (Trypanosoma brucei [2]): 29.9%
inhibition [3]: 15.2%
inhibition at 10 µM (Trypanosoma brucei [4]): 6%
IC50 [5]: < 10 µM
IC50 (Cytochrome P450 1A2): 10 to 25 µM
IC50 (Cytochrome P450 2C9): > 25 µM
IC50 (Cytochrome P450 2C19): 10 to 25 µM
IC50 (Cytochrome P450 2D6): < 10 µM
IC50 (Cytochrome P450 3A4): 10 to 25 µM
GI50 at 48 h [6]: < 10 µM
MNTC at 72 h [7]: > 25 µM
GI50 [8]: > 25 µM
IC50 at 6 h [9]: < 10 µM
Ratio IC50 [10]: 2 to 100

Nc1nc2ccc(S(=O)(=O)Cc3ccc(Cl)c(Cl)c3)cc2s1
inhibition at 50 µM (Trypanosoma cruzi): 32.8%
inhibition at 10 µM (Leishmania infantum): 21%
inhibition (Trypanosoma brucei [2]): 16.7%
inhibition [3]: 26.9%
inhibition at 10 µM (Trypanosoma brucei [4]): 37%
IC50 [5]: > 25 µM
IC50 (Cytochrome P450 1A2): > 25 µM
IC50 (Cytochrome P450 2C9): > 25 µM
IC50 (Cytochrome P450 2C19): < 10 µM
IC50 (Cytochrome P450 2D6): < 10 µM
IC50 (Cytochrome P450 3A4): 10 to 25 µM
GI50 at 48 h [6]: 10 to 25 µM
MNTC at 72 h [7]: 10 to 25 µM
GI50 [8]: > 25 µM
IC50 at 6 h [9]: > 25 µM
Ratio IC50 [10]: 2 to 100

Nc1nc2ccc(S(=O)(=O)Cc3ccccc3)cc2s1
growth inhibition (GI) (Trypanosoma cruzi): Non-Toxic
growth inhibition (GI) (Leishmania infantum): Non-Toxic
IC50 [1]: 57.6 µM
inhibition (Trypanosoma brucei [2]): > 60%
inhibition [3]: 27.1%
inhibition at 10 µM (Trypanosoma brucei [4]): 5%
IC50 [5]: > 25 µM
IC50 (Cytochrome P450 1A2): > 25 µM
IC50 (Cytochrome P450 2C9): > 25 µM
IC50 (Cytochrome P450 2C19): > 25 µM
IC50 (Cytochrome P450 2D6): 10 to 25 µM
IC50 (Cytochrome P450 3A4): > 25 µM
GI50 at 48 h [6]: > 25 µM
MNTC at 72 h [7]: > 25 µM
GI50 [8]: > 25 µM
IC50 at 6 h [9]: > 25 µM
Ratio IC50 [10]: 2 to 100

N=C(N)c1ccc(OCCCCCOc2ccc(C(=N)N)cc2)cc1 [PENTAMIDINE]
IC50 (Cytochrome P450 1A2): > 25 µM
IC50 (Cytochrome P450 2C19): > 25 µM
IC50 (Cytochrome P450 2D6): 10 to 25 µM
GI50 at 48 h [6]: > 25 µM
MNTC at 72 h [7]: > 25 µM
IC50 at 6 h [9]: > 25 µM

COC(=O)C1CCN(C(=O)c2ccc(CNC(=O)c3ccc4nc(N)sc4c3)cc2)CC1
growth inhibition (GI) (Trypanosoma cruzi): Non-Toxic
growth inhibition (GI) (Leishmania infantum): Non-Toxic
IC50 [1]: 21.8 µM
inhibition (Trypanosoma brucei [2]): > 60%
inhibition [3]: 1.97%
inhibition at 10 µM (Trypanosoma brucei [4]): 24%
IC50 [5]: < 10 µM
IC50 (Cytochrome P450 1A2): > 25 µM
IC50 (Cytochrome P450 2C9): > 25 µM
IC50 (Cytochrome P450 2C19): > 25 µM
IC50 (Cytochrome P450 2D6): > 25 µM
IC50 (Cytochrome P450 3A4): > 25 µM
GI50 at 48 h [6]: > 25 µM
MNTC at 72 h [7]: > 25 µM
GI50 [8]: > 25 µM
IC50 at 6 h [9]: < 10 µM
Ratio IC50 [10]: 2 to 100

Reference: ChEMBL document CHEMBL4387708, “Enhancement of Benzothiazoles as Pteridine Reductase-1 Inhibitors for the Treatment of Trypanosomatidic Infections” (J Med Chem, 2019)
